# Source: PubChem BioAssay
# Hits are enriched below; roughly 1.6% of the tested compounds scored in any of these assays.
# PvdQ acylase: P. aeruginosa PvdQ acylase inhibition; purified PvdQ acylase, fluorescence plate reader; 0.063% of 340,000 active; inhibition, % at 10 µM; in the data active = inhibition above about 30%, passing the limit was not always enough; inconclusive = no clear call, values can overlap the other calls;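 also: 0% = vehicle neutral wells and 100% = reference inhibitor wells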
# dFosB activator: mouse delta FosB homodimer activation; P13346; purified delta FosB, TAMRA-CDK5 oligo fluorescence polarization; percent of positive-control signal above neutral wells; 0.99% of 340,000 active; activation, % at 25 µM;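 active = mean activation above about 17%, with every replicate also reaching it, limit read from the data, passing the limit was not always enough; inconclusive = only one of the two conditions met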
# SR-BI DiI-HDL act: enhances SR-BI lipid uptake from DiI-HDL; CHO ldlA[mSR-BI] cells, DiI-HDL uptake fluorescence, 3 h; 100 = double the neutral-control signal; AID 504775; activation, % at 12.5 µM; 0.096% of 320,000 active;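 active = mean replicate activation of at least 60% and every replicate at or above 60%; inconclusive = mean or all-replicate condition met, but not both; inactive = mean below 60% and not all replicates reaching 60%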;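 also: 0% = median plate neutral-control signal and 100% = twice that signal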
#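 system = CHO ldlA[mSR-BI] cells, LDL receptor-null, SR-BI overexpressing | medium = Ham's F12 with 0.5% BSA, HEPES 25 mM, pH 7.4 | probe or stimulus = DiI-HDL 10 µg/mL | compound dosing = single-point compound dose | incubation = compound exposure 3 h, 37 °C | technique = DiI fluorescence, bottom read | read-out = cell-associated DiI fluorescence as measure of HDL uptake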
# S100A4 inh HTS: S100A4-myosin IIA interaction inhibition. P26447. S100A4/TAMRA-MyoIIA peptide fluorescence polarization. inhibition, % at 10.7 µM. 0.14% of 360,000 active. AID 652163;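 active = mean inhibition of at least 70% across replicates, with every replicate also reaching that level; inconclusive = mean inhibition reaches 70% but some replicates fall short; inactive = mean inhibition below 70%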
# Target sequence (P26447 whole entry, looked up): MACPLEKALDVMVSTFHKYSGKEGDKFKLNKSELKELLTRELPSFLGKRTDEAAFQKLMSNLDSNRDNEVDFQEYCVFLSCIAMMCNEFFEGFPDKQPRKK
#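 Material: S100A4 monomer protein / Buffer or medium: 50 mM HEPES pH 7.2, 10 mM CaCl2, 100 mM KCl / Times: 5 min incubation before reading / Benchmarks: neutral control DMSO, positive control TFP / Reagent: labelled myosin peptide probe, 5 nM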
# RAD54 inh: RAD54 (human) branch migration inhibition; RAD54 Holliday junction branch migration, FAM/BHQ fluorescence; inhibition, % at 10.4 µM; 0.14% of 360,000 active; AID 602329;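 active = mean normalized replicate activity at least 40 and at least half of replicates scoring 40 or more; inconclusive = only one of the two criteria met; inactive = mean below 40 and under half of replicates reaching 40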;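 also: 0% = median of neutral control wells and 100% = median of positive control wells; inhibitors cause a drop in the FAM fluorescence signal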
# SR-BI HDL uptake: mouse SR-BI HDL lipid transfer inhibition; Q61009; ldlA[mSR-BI] CHO cells, DiI-HDL uptake fluorescence, 3 h; inhibition, % at 12.5 µM; 0.96% of 320,000 active; AID 488896;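 active = mean replicate inhibition of at least 70% and a set share of replicates each scoring 70 or more; inconclusive = meets just one of the two criteria; inactive = fails both criteria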;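 also: 0% = median of neutral control wells and 100% = median of positive control wells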
# Target sequence (Q61009 whole entry, looked up): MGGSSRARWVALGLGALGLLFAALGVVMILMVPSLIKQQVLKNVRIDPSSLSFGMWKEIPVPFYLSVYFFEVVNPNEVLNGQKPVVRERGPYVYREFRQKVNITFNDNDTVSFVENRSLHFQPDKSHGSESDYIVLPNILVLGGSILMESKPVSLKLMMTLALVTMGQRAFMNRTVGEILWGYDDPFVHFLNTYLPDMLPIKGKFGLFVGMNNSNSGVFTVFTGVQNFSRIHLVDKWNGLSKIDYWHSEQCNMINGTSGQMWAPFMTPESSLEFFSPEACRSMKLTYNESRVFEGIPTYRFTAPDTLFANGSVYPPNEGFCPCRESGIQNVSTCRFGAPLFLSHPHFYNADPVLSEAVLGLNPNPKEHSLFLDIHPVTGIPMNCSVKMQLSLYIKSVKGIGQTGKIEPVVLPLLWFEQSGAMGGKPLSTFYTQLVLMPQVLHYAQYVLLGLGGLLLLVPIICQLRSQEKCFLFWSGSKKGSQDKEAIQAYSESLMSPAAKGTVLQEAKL
# * hit, by the source's call; ? = inconclusive; . = not tested or not shown; ! = not active in a repeat.
SMILES,PvdQ acylase,dFosB activator,SR-BI DiI-HDL act,S100A4 inh HTS,RAD54 inh,SR-BI HDL uptake
C[C@H](CO)N1C[C@H](C)[C@H](CN(C)C(=O)Nc2ccc(F)cc2)Oc2cc(/C=C/c3ccccc3)ccc2S1(=O)=O,.,.,.,6,1,.
O=C(NCCc1ccncc1)Nc1ccc(F)cc1,-1,-1,.,103*,-6,.
Cc1cccc(-c2cc(C(=O)Nc3c(C)n(C)n(-c4ccccc4)c3=O)c3ccccc3n2)c1,-6,-18,-58,-1,5,58
C[C@@H]1CN([C@H](C)CO)C(=O)c2cccc(NC(=O)C3CCOCC3)c2O[C@H]1CN(C)C(=O)NC1CCCCC1,.,.,.,-10,6,.
O=C(N[C@H]1CC[C@H](CCNC(=O)C2CCC2)O[C@@H]1CO)c1ccncc1,.,.,.,-3,-7,.
CCCC#Cc1cnc2c(c1)C(=O)N([C@@H](C)CO)C[C@@H](C)[C@H](CN(C)S(C)(=O)=O)O2,.,.,.,0,5,.
COc1ccccc1NC(=O)c1ccc(NC(=O)COC(=O)CC(NC(=O)c2ccccc2Cl)c2ccccc2)cc1 (centres undefined),-31,4,-81,-3,.,81*
O=C(CC1CC1)Nc1ccc2c(c1)[C@H]1C[C@@H](CC(=O)N3CCOCC3)O[C@@H](CO)[C@H]1O2,.,.,.,.,-12,.
Cc1ccc2scc(CN3CCCC3)c2c1,38*,3,-2,0,-5,2
COCC(=O)N(C)C[C@@H]1Oc2cc(C3=CCCCC3)ccc2S(=O)(=O)N([C@H](C)CO)C[C@H]1C,.,.,.,12,1,.
C[C@H](CO)N1C[C@H](C)[C@H](CN(C)S(=O)(=O)c2ccccc2F)OCc2ccccc2-c2ccccc2C1=O,.,.,.,-4,0,.
N#CC(c1ccc(Cl)nn1)c1ccccc1Cl (centres undefined),108*,3,29,.,3,-29
O=[N+]([O-])c1ccc(-c2ccc(/C=N/Nc3nc(NCc4ccccc4)nc(N4CCOCC4)n3)o2)cc1,1,21*,-36,.,.,36
C[C@H]1CN([C@@H](C)CO)C(=O)c2ccccc2-c2ccccc2CO[C@H]1CN(C)C(=O)[C@@H]1CCCN1C,.,.,.,6,4,.
Cc1ccc(S(=O)(=O)N2CCN(C(=O)COC(=O)COc3ccc(Cl)cc3)CC2)c(C)c1,6,208*,18,6,-2,-18
CC(C)COC(=O)N(C)C[C@@H]1OCc2ccccc2-c2c(n(C)c3ccccc23)C(=O)N([C@H](C)CO)C[C@@H]1C,.,.,.,8,0,.
O=C(C[C@@H]1C=C[C@H](NC(=O)NC2CCCCC2)[C@H](CO)O1)NCc1ccc(Cl)cc1,.,.,.,-3,-11,.
O=C(N/N=C\c1c(O)ccc2ccccc12)c1ccc(S(=O)(=O)N2CCCCC2)cc1,-8,-5,-143,.,.,143*
CCC(C)NC(=O)CC(C)C (centres undefined),-3,3,-9,3,-9,9
COc1cc(/C=N\NC(=O)c2ccc(Cl)cc2)ccc1Oc1ccc([N+](=O)[O-])cn1,-8,-4,-79,-8,.,79*
Cc1ccc(-c2cnc3c(c2)C(=O)N([C@H](C)CO)C[C@@H](C)[C@H](CN(C)C(=O)c2ccc(F)cc2)O3)cc1,.,.,.,16,-5,.
O=C1c2ccccc2C(=O)c2c(Nc3ccc(CCO)cc3)ccc(O)c21,-24,-2,-93,7,2,93*
Cc1ccccc1S(=O)(=O)N(C)C[C@@H]1OCc2cnnn2CCCC(=O)N([C@@H](C)CO)C[C@H]1C,.,.,.,112*!,-7,.
Cc1cc(/C=N/NC(N)=S)c(C)n1-c1ccc(Cl)c(Cl)c1,-15,0,-81,-4,.,81*
Cc1nn(-c2ccccc2)c(C)c1/C=N/NC(=O)CSc1nnc(SCc2cccc3ccccc23)s1,-4,-4,-73,4,.,73*
SMILES,PvdQ acylase,dFosB activator,SR-BI DiI-HDL act,S100A4 inh HTS,RAD54 inh,SR-BI HDL uptake
CC1=CC(=O)C(C(C)C)=C/C1=N/OS(=O)(=O)c1ccccc1,3,-3,-80,-2,4,80*
O=C(Nc1ccc(Cl)c(Cl)c1)N[C@H]1CC[C@@H](CCNC(=O)c2ccc(F)cc2)O[C@@H]1CO,.,.,.,-22,0,.
C[C@@H]1CN([C@H](C)CO)C(=O)c2cc(NC(=O)CCCN(C)C)ccc2O[C@@H]1CN(C)C,.,.,.,11,-1,.
CCOc1ccc(/C=N/NC(=S)NC2CC3CC2C2C=CCC32)cc1 (centres undefined),-3,2,4,8,-2,-4
Cc1cc2[nH]c3c(c[n+](C)c4ccccc34)c2cc1C,-20,-86,15,1,.,-15
C[C@H]1CN([C@@H](C)CO)C(=O)c2cc(NC(=O)NC3CCCCC3)ccc2O[C@H]1CN(C)C,.,.,.,4,-16,.
C[C@@H]1CN([C@H](C)CO)C(=O)c2cccc(NC(=O)c3ccc(-c4nccs4)cc3)c2O[C@H]1CN(C)CC1CCCCC1,.,.,.,-6,5,.
CCCNC(=O)Nc1ccc2c(c1)C(=O)N(C)[C@H]1CC[C@H](CC(=O)NC)O[C@H]1CO2,.,.,.,.,1,.
C[C@H](CO)N1C[C@H](C)[C@H](CN(C)CC2CCCCC2)Oc2c(NS(=O)(=O)c3cn(C)cn3)cccc2C1=O,.,.,.,.,-3,.
CCN(CC)c1ccc(C=NNc2ccc([N+](=O)[O-])cn2)cc1,-8,-3,-84,2,8,84*
COc1ccccc1C(=O)COC(=O)c1cc([N+](=O)[O-])ccc1N1CCOCC1,-7,-11,-85,4,0,85*
Cc1cc(N/N=C/c2ccccc2)nc(NCc2ccccc2)n1,-3,38*,-3,-5,-3,3
COc1ccc(Br)cc1-c1noc(-c2ccncc2)n1,-2,-6,-39,.,3,39
Cc1cc(C)n(-c2ccc(C(=O)Nc3nc4ccccc4s3)cc2)n1,-9,-3,-70,.,-12,70*
CCN(CC)C(=O)C1CCCN(c2ccc([N+](=O)[O-])cc2/C=N/NC(=O)c2cccc([N+](=O)[O-])c2)C1 (centres undefined),-15,-2,-90,.,-1,90*
COc1cc(/C=N\NC(=O)c2ccc(-c3ccccc3)cc2)cc(OC)c1O,-3,6,-92,5,1,92*
C/C(=N\NC(N)=S)c1ccccc1,-1,-2,-86,2,1,86*
CC(O)CN=c1cc(-c2ccccc2)oc2ccc(Cl)cc12 (centres undefined),1,6,-28,-3,67*,28
